Consider 97 compounds from ChEMBL document CHEMBL4513216, “Probing the Open Global Health Chemical Diversity Library for Multistage-Active Starting Points for Next-Generation Antimalarials” (ACS Infect Dis, 2020).

Molecules are shown by their SMILES.

A short description of the data set: Toxicity liver stage against HepG2, at 10uM. Type of data set: cell-based. On the set-up: test concentration 10 uM, cell line HepG2-A16-CD81EGFP. Particulars: human, HepG2-A16-CD81EGFP cells; read-out: INHIBITION
Summed up: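 Uninfected HepG2-A16-CD81EGFP cells, 3 × 10^3 per well, 1536-well, plated on prespotted compound at 10 μM final, parasite-free screening media added to match infected plates; puromycin 10 μM positive, DMSO 0.5% negative; run in parallel with 48 h PbLuc assay at 37 °C, 5% CO2; viability by CellTiter-Glo luminescence, normalized to controls.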
In the case of `Cc1cccc(CN2CCN3C(=O)NC[C@H]3C2)n1`, the cytotoxicity at 10 µM is -3.3%.
As to `Clc1ccc(-c2c[nH]c([C@@H]3COCCN3)n2)cc1`, the cytotoxicity at 10 µM was -10.1%.
Under `Cc1cc2[nH]c(=O)c(=O)[nH]c2cc1S(=O)(=O)NC1CCCCC1` stands -8.41%.
As for `CN(Cc1ccccc1)C(=O)Cn1nc(N2CCOCC2)ccc1=O`, the figure is 9.55%.
In the case of `O=C(NCC(F)(F)F)c1ccc(-n2cccn2)nn1`, the cytotoxicity at 10 µM was -8.35%.
As for `O=C(c1ccco1)N1C[C@H]2CCCN(C(=O)c3ccsc3)[C@H]2C1`, the figure is 8.36%; as for `c1ccc(CN2Cc3ccnn3CC(COCc3cccnc3)C2)nc1` (configuration not stated), -146%; as for `CCN1C(=O)C2(CCOCC2)c2cc(NC(=O)c3cnccn3)ccc21`, -2.98%.
Under `CC(C)N(C)C(=O)C1=NOC2(CCN(C(=O)NCc3cccnc3)C2)C1` (configuration not stated) stands -3.75%.
Under `COC(=O)N1CCc2ccc(NC(=O)c3cn(C)nn3)cc2C1` stands -1.3%.
Turning to `COCC(=O)N1CCC(c2nc3ccc(-c4ccccc4)cn3n2)CC1`, the cytotoxicity at 10 µM was -0.555%.
In the case of `O=C(C1CC=CC1)N1C[C@@H]2[C@@H](C1)OCC(=O)N2Cc1cccnc1`, the cytotoxicity at 10 µM came to 2.45%.
Under `CC(C)n1cc(S(=O)(=O)N2CCSCC2)cn1` stands 6.64%; under `COc1cc2cc(C(=O)N[C@@H](C)C(=O)O)n(C)c2c(OC)c1OC`, 12.5%; under `CCS(=O)(=O)Nc1ccn(Cc2cccc(Cl)c2)n1`, -4.49%.
In the case of `CCC(C)c1noc(C2CCN(C(=O)c3cccs3)CC2)n1` (configuration not stated), the cytotoxicity at 10 µM is -12.8%.
Under `Cc1noc(C)c1CC(=O)N1CCC(c2ccn3nccc3n2)CC1` stands -0.317%; under `CNc1cc(CCNC(=O)CC(C)C)nc(-c2ccccn2)n1`, 1.26%.
As for `CC1CCc2nn(CCNC(=O)C3CCCC3)c(=O)cc2C1` (configuration not stated), the figure is 7.71%; as for `COCC(=O)N1CCC(c2cc3ncccc3c(O)n2)CC1`, -22.7%; as for `Cc1ccc2c(c1)C(=O)NCC1(CCN(C(=O)c3csc(C)c3)CC1)O2`, -27.7%.
Under `Cc1cnn(CC(C)NCc2cccc(C#N)c2)c1` (configuration not stated) stands -2.62%; under `O=C(CCC(=O)N1CCc2ccccc2C1)c1cccs1`, -61.8%; under `COc1ccc(NC(=O)N2CCN(CCSc3ccccc3)CC2)cc1`, 6.13%.
On to `O=C(C1CC1)N(CCc1ccccc1)C1CCOC1` (configuration not stated), for which the cytotoxicity at 10 µM is -6.93%.
For `CCOc1c(F)cccc1C(=O)N(C)CCn1cccn1`, the cytotoxicity at 10 µM worked out at 3.76%.
Under `N#Cc1ccc(CN2CCCCC2Cn2cncn2)c(F)c1` (configuration not stated) stands -1.34%.
Under `CC(C)c1cc(C(=O)N2Cc3ccccc3CC2C(=O)O)nn1C` (configuration not stated) stands 7.97%; under `CCc1ncc2c(n1)CN(c1nnc(C)c(C)c1C#N)CC2`, -134%; under `O=C(CCn1cnc2cc(F)c(F)cc21)N1CCN(C2CC2)CC1`, -1.54%.
As for `CNC(=O)N1CCC(=Cc2ccccc2)CC1`, the figure is -1.52%.
For the compound `O=S(=O)(CCCN1CCc2c(ncn2C2CC2)C1)c1ccccc1`, the cytotoxicity at 10 µM is -3.33%.
As for `CCOc1ncccc1CNC(=O)c1csc(Br)c1`, the figure is 0.291%; as for `CC1(C)CC1C(=O)NS(=O)(=O)Cc1cc(-c2ccccc2)no1` (configuration not stated), -11%.
As for `CC1(C)COCCN1C(=O)Cc1csc(Cc2ccccn2)n1`, the figure is 3.31%; as for `Cc1ccccc1C1CCN(C(=O)CCNS(C)(=O)=O)C1` (configuration not stated), -1.03%; as for `Cc1ccccc1CS(=O)(=O)c1nnc(N2CCOCC2)s1`, -9.61%.
Turning to `O=C(NC1CC1)C1CCCN(c2cccc(C(F)(F)F)n2)C1` (configuration not stated), the cytotoxicity at 10 µM is 2.43%.
Take `CC(NCc1ccc(-c2ccc(F)cc2)o1)c1nnc2n1CCC2` (configuration not stated): the cytotoxicity at 10 µM is -4.21%.
In the case of `COc1cc(C)nc(N2CCN(C(=O)CCc3cccs3)CC2)n1`, the cytotoxicity at 10 µM stood at 5.77%.
Under `COC(=O)C(C)(C)NC(=O)C1CC(=O)N(CC(F)(F)F)C1` (configuration not stated) stands -141%; under `CC(C)c1cc(C(=O)NC2CCN(CC(N)=O)CC2)nn1C(C)(C)C`, -6.95%.
As for `COc1ccccc1C(NC(=O)C1CCC1)c1noc(C)n1` (configuration not stated), the cytotoxicity at 10 µM was 0.338%.
Take `Cc1nc(CCNC(=O)NC(C)c2ccc3c(c2)OCCO3)cs1` (configuration not stated): the cytotoxicity at 10 µM is -1.18%.
Under `COCc1ccccc1CNC(=O)CNc1cccc(Cl)c1OC` stands 6.39%; under `CCN1C(=O)C2(CCCCC2)NC12CCSCC2`, -149%.
As for `O=C(NCc1ccc2c(c1)OCO2)N1CCCC2(C1)OCCO2`, the figure is 3.07%; as for `COc1ccccc1COCC(O)CN(C)c1ccc(C)cc1C` (configuration not stated), 9.6%; as for `CC(CC(=O)Nc1ncn(CC(=O)N2CCCCCC2)n1)C1CC1` (configuration not stated), 5.75%.
`O=C(NCCn1ccnc1)c1csc2c1CCCC2`: the cytotoxicity at 10 µM was -1.34%.
As for `Cc1cc(CNC(=O)CCc2ccc(S(N)(=O)=O)cc2)no1`, the figure is 7.81%; as for `O=C(Cn1cc(I)cn1)N1CCNC1=O`, 1.53%.
As to `COCCC(=O)Nc1cc(CC(C)(C)C)n[nH]1`, the cytotoxicity at 10 µM amounted to 3.97%.
For `COc1cccc(C2CCCN2C(=O)c2cc3c([nH]c2=O)CCC3)c1` (configuration not stated), the cytotoxicity at 10 µM was -12%.
On to `Cc1noc(C(C)C)c1C(=O)NS(=O)(=O)c1ccc(Cl)cc1`, for which the cytotoxicity at 10 µM is -8.59%.
`CCn1c(CC2CCN(S(=O)(=O)Cc3ccccc3)CC2)nn(C)c1=O`: the cytotoxicity at 10 µM was -2.43%.
As for `COc1ccc(OC)c(-c2nc(CN(C)Cc3nonc3C)c(C)o2)c1`, the cytotoxicity at 10 µM was 13.5%.
`CCCN1CCN(Cc2nc3ccccc3[nH]2)[C@H]2CS(=O)(=O)C[C@H]21`: the cytotoxicity at 10 µM is -137%.
Regarding `Cn1c(Cn2ccnc2)nnc1C1CCN(C(=O)c2cccnc2)CC1`, the cytotoxicity at 10 µM was -96.4%.
Under `COc1ccccc1C(=O)N1CCN(C(=O)CCn2ccnc2)CC1` stands -148%; under `CC(C)c1noc(Cn2ncc3ccccc3c2=O)n1`, -3.69%; under `CN(CCO)C[C@@H]1CN(Cc2ccccc2C#N)C[C@@H]1CO`, -0.951%.
Under `Cn1cccc1C(=O)N1CCC(c2nccn2Cc2ccncc2)CC1` stands -12%.
Under `CCCOCC1CCN(C(=O)c2cnc(-c3cccnc3)nc2O)C1` (configuration not stated) stands -2.55%.
With `Cc1ccc(C#N)c(N2CC(C)(C)[C@@](C)(O)C2)n1`, the cytotoxicity at 10 µM stood at 1.39%.
Under `Cc1nc(N)ccc1CC1COc2ccccc2C1` (configuration not stated) stands 3.79%; under `Cc1ccccc1OC1CCN(C(=O)CNC(=O)N(C)C)CC1`, 9.83%.
For `Cc1ccsc1C(CNC(=O)c1cc(=O)[nH]c(=O)[nH]1)N(C)C` (configuration not stated), the cytotoxicity at 10 µM is 8.99%.
As for `CCc1cc(CN2CCC(CCC(=O)Nc3ccccc3Cl)CC2)on1`, the figure is 5.27%.
Under `CC(C)N1CCC(N2CCN(C3CCC3)CC2CCO)CC1` (configuration not stated) stands -12.5%.
Under `COC(=O)N1CC(C)=C(C)CN1C(=O)Nc1cccc(Cl)c1` stands 0.359%; under `Cc1cc(C(=O)N2CCCCC2C)ccc1NC(=O)N1CCOCC1` (configuration not stated), 7.02%.
Consider `Cc1nc(CNC(=O)NCc2cccnc2N(C)C)cs1`, for which the cytotoxicity at 10 µM was -2.15%.
As for `CS(=O)(=O)NC1CCN(C(=O)NCc2ccccn2)CC1`, the figure is -5.04%; as for `COc1cccc(CN(C)CC(=O)NC2(C)CCS(=O)(=O)C2)c1` (configuration not stated), -2.3%; as for `O=C(NCCOc1ccc2c(c1)OCO2)N1CCCC(CO)C1` (configuration not stated), -22.3%.
As for `Cc1cc(C)n(CC2CN(Cc3nc(C4CC4)no3)CCO2)n1` (configuration not stated), the figure is -5.13%; as for `CN(C)c1cc(CNC(=O)Nc2nnc(C3CC3)s2)ccn1`, -10.8%.
Under `CC(C)COC(C)C(=O)NCc1ccc(F)cc1` (configuration not stated) stands -2.9%; under `O=C(Cc1ccc2c(c1)OCCO2)N1CCCC(n2cncn2)C1` (configuration not stated), -7.85%.
Turning to `CCc1noc(CN2CCN(C(=O)N(C)C)CC2)n1`, the cytotoxicity at 10 µM is -4.97%.
As for `O=C(NCc1nnc2ccccn12)N1CCc2sccc2C1`, the figure is -1.25%; as for `CNC(=O)[C@@H](c1ccccc1F)N1CCC[C@H]1C(=O)NC1CCOCC1`, -3.73%.
Regarding `O=C(NCc1cncc2c1CCN(Cc1ccccc1)C2)C1CC1`, the cytotoxicity at 10 µM is 12.1%.
As for `CS(=O)(=O)N1CCC2(CC1)COC(COc1ccccn1)C2` (configuration not stated), the figure is 5.63%.
As for `CCS(=O)(=O)N1C[C@H]2CN(Cc3cccnc3)C(=O)[C@H]2C1`, the figure is -17.8%; as for `O=C(c1cnoc1)N1CCC[C@]2(C[C@H](Oc3ncccc3F)CO2)C1`, -10.2%; as for `NC(=O)COc1ccc(CNCc2cc(F)cc(F)c2)cc1`, -7.85%.
As for `CS(=O)(=O)N1CC[C@H]2[C@H](C[C@@H](Cn3cncn3)N2CC2CC2)C1`, the figure is -6.25%; as for `CN1CC2(CCN(C(=O)Cc3ccccn3)CC2)OCC1=O`, -3.39%; as for `CN(C)CC(=O)N1Cc2nnn(C)c2C(COCc2ccccn2)C1` (configuration not stated), 9.26%.
`Cc1ccc(CN2CCC[C@]3(C(=O)O)CN(CC4CC4)C[C@@H]3C2)s1`: the cytotoxicity at 10 µM is -112%.
For `CCN1CCC2(CCN(Cc3nccs3)CC2)C1=O`, the cytotoxicity at 10 µM was -0.311%.
Under `COCC(=O)N1CCC2(CCC2N(C)Cc2ccco2)CC1` (configuration not stated) stands 0.169%.
Under `C[C@@H]1CN(S(C)(=O)=O)C[C@]12CCN(Cc1cccnc1)C2=O` stands 0.169%.
As for `CC(c1ccncc1)n1cc2nc(N(C)C)[nH]cc-2c1=O` (configuration not stated), the figure is -3.64%.
`O=C(c1cc(Cl)c[nH]c1=O)N1C[C@H]2CC[C@@H](C1)N(Cc1ccccc1)C2`: the cytotoxicity at 10 µM is -113%.
